From ChEMBL document CHEMBL4673245, “Discovery of AZD9833, a Potent and Orally Bioavailable Selective Estrogen Receptor Degrader and Antagonist” (J Med Chem, 2020)
≈ marks a conversion by molar mass, not a printed value.

Tests used:
[1] = In vivo antagonist activity at ERalpha in human MCF7 cells xenografted CB17 SCID mouse assessed as decrease in PR expression level at 10 mg/kg, po administered daily via oral gavage for 21 days measured 24 hrs post last dose by Western blot analysis relative to control; format: functional; design: scale not given: the % may be the effect or the level left; settings: time 21 day
[2] = Intrinsic clearance in mouse hepatocytes assessed per million cells; format: ADME, cell-based, Hepatocyte; settings: read-out: CLH
Procedure, shortened: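 Compound added from DMSO stock to isolated hepatocytes diluted to 1x10⁶ cells/mL. Metabolic turnover rate is reported as intrinsic clearance in µl/min/10⁶ cells.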

[3] = Clearance in mouse at 2 mg/kg, iv or 5 mg/kg, po relative to liver blood flow; format: ADME, organism-based; settings: in vivo
[4] = Solubility of compound in FASSIF at pH 6.5 using crystalline form of sample; format: physicochemical
[5] = Fraction absorbed in mouse at 2 mg/kg, iv or 5 mg/kg, po; format: ADME, organism-based; settings: in vivo, read-out: Fabs
[6] = Fraction unbound in human plasma by equilibrium dialysis method; format: ADME, cell-free
Procedure, shortened: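 Fraction unbound measured from DMSO stock by equilibrium dialysis in 10% human plasma.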

[7] = Oral bioavailability in mouse at 5 mg/kg; format: ADME, organism-based; settings: in vivo
MCF7 [8] = assay: Antitumor activity against human […] cells xenografted in CB17 SCID mouse assessed as decrease in tumor volume administered daily via oral gavage for 21 days; format: functional, cell-based; settings: dose 0.5-50 mg/kg, time 21.0 day
[9] = Dissociation constant, dibasic pKa of compound in 0.1 M potassium chloride in presence of piperidine by UV-vis spectroscopy; format: physicochemical
[10] = Volume of distribution at steady state in mouse at 2 mg/kg, iv or 5 mg/kg, po; format: ADME, organism-based; settings: in vivo, read-out: Vdss
[11] = Fraction absorbed in rat at 0.5 mg/kg, iv or 1 mg/kg, po; format: ADME, organism-based; settings: in vivo, read-out: Fabs
Procedure, shortened: (§1)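 Rat PK: single IV dose 0.5 mg/kg and oral dose 1 mg/kg, formulated in 5% DMSO:95% hydroxypropyl-β-cyclodextrin (30% w/v), dosed at 1 mL/kg IV and 4 mL/kg PO.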

[12] = Half-life in mouse at 2 mg/kg, iv or 5 mg/kg, po; format: ADME, organism-based; settings: in vivo
Cytochrome P450 1A2 = molecular target: T1, Cytochrome P450 1A2 (Homo sapiens, UniProt P05177); assay: Inhibition of CYP1A2 in human liver microsomes; format: ADME
T1 sequence (P05177 whole entry): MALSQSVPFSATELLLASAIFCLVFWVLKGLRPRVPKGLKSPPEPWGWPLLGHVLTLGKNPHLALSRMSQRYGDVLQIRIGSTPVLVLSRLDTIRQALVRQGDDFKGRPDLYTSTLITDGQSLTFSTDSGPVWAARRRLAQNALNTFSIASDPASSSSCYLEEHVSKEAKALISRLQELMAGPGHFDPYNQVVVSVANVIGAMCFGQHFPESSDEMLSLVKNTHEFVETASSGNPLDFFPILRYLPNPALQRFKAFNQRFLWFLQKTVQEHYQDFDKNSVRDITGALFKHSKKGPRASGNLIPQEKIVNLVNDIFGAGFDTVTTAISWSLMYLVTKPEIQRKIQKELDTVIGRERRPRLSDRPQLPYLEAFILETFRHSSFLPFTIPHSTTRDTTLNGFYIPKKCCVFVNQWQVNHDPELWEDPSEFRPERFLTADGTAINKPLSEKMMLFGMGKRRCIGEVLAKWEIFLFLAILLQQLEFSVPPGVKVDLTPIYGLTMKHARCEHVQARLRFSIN
Procedure, shortened: (§2)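 High-throughput human liver microsome panel of five CYP isoforms; inhibition reported as IC50.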

[13] = Antitumor activity against human […] cells xenografted in CB17 SCID mouse assessed as tumor regression at 10 mg/kg, po administered daily via oral gavage for 21 days relative to control; format: functional, MCF7; settings: time 21 day
[14] = Clearance in rat at 0.5 mg/kg, iv or 1 mg/kg, po relative to liver blood flow; format: ADME, organism-based; settings: in vivo; procedure, shortened: as §1
[15] = Intrinsic clearance in rat hepatocytes assessed per million cells; format: ADME, cell-based, Hepatocyte; settings: read-out: CLH
Procedure, shortened: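 Hepatocyte intrinsic clearance measured from DMSO stock in isolated hepatocytes diluted to 1x10⁶ cells/mL; rate expressed as µl/min/10⁶ cells.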

[16] = Oral bioavailability in rat at 1 mg/kg; format: ADME, organism-based; settings: in vivo; procedure, shortened: as §1
[17] = Clearance in rat at 0.5 mg/kg, iv or 1 mg/kg, po; format: ADME, organism-based; settings: in vivo; procedure, shortened: as §1
[18] = Chemical stability of compound assessed as drug degradation in buffer at pH 1 stored at 22 to 60 degreeC measured after 5 days; format: physicochemical; settings: pH 1, 120 h, time 5 day
[19] = Fraction unbound in rat plasma; format: ADME, cell-free
[20] = Fraction unbound in dog plasma; format: ADME, cell-free, Canis lupus familiaris
[21] = In vivo antagonist activity at ERalpha in human MCF7 cells xenografted CB17 SCID mouse assessed as decrease in PR expression level at 50 mg/kg, po administered daily via oral gavage for 21 days measured 24 hrs post last dose by Western blot analysis relative to control; format: functional; design: scale not given: the % may be the effect or the level left; settings: time 21 day
[22] = Volume of distribution at steady state in rat at 0.5 mg/kg, iv or 1 mg/kg, po; format: ADME, organism-based; settings: in vivo, read-out: Vdss
Procedure, shortened: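 Rat dosed IV at 0.5 mg/kg and PO at 1 mg/kg, both formulated in 5% DMSO:95% hydroxypropyl-β-cyclodextrin (30% w/v), at 1 mL/kg IV and 4 mL/kg PO. Vdss (L/kg) derived from the pharmacokinetic profile after dosing.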

[23] = Stability of compound at 60 degC and ambient dry condition assessed parent compound remaining measured 2 weeks using amorphous form of sample by chromatographic method; format: physicochemical; settings: solid sample, read-out: Stabilty
[24] = Stability of compound at 60 degC and 75% relative humidity assessed parent compound remaining measured 1 week using amorphous form of sample by chromatographic method; format: physicochemical; settings: solid sample, time 1 weeks, read-out: Stabilty
[25] = Chemical stability of compound assessed as drug degradation in buffer at pH 10 stored at 22 to 60 degreeC measured after 5 days; format: physicochemical; settings: pH 10, 120 h, time 5 day
[26] = Photostability of compound under 1.2 mil lux.h white light and 200 W.h/m2 UV light assessed parent compound remaining using crystalline form of sample by chromatographic method; format: physicochemical
[27] = Stability of compound at 60 degC and 75% relative humidity assessed parent compound remaining measured 1 week using crystalline form of sample by chromatographic method; format: physicochemical; settings: solid sample, time 1 weeks, read-out: Stabilty
Cytochrome P450 2C19 = Cytochrome P450 2C19 (Homo sapiens, UniProt P33261); assay: Inhibition of CYP2C19 in human liver microsomes; format: ADME; procedure, shortened: as §2
Cytochrome P450 2C19, sequence (P33261 whole entry): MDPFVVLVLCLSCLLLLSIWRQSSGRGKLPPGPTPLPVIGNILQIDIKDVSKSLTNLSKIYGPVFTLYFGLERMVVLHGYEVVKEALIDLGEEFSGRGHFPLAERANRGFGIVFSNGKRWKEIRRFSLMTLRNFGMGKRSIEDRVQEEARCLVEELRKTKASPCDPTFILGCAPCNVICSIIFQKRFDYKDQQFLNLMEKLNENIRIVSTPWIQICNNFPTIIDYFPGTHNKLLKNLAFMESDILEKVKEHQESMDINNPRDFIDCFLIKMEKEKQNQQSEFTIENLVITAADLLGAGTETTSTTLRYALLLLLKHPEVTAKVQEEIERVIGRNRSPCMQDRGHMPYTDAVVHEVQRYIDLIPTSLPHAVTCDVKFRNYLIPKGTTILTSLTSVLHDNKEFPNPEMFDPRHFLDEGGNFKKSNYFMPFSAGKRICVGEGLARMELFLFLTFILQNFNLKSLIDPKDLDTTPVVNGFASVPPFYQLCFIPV

[28] = Photostability of compound under 1.2 mil lux.h white light and 200 W.h/m2 UV light assessed parent compound remaining using amorphous form of sample by chromatographic method; format: physicochemical
[29] = Fraction unbound in mouse plasma; format: ADME, cell-free
[30] = Antitumor activity against human […] cells xenografted in CB17 SCID mouse assessed as tumor growth inhibition at 2 mg/kg, po administered daily via oral gavage for 21 days relative to control; format: functional; settings: MCF7, po, time 21 day, read-out: TGI
MCF7 [31] = assay: Antiproliferative activity against human MCF7 cells harboring Y537S mutant assessed as reduction in cell viability incubated for 4 to 6 days by SYTOX Green dye based fluorescence assay; format: functional
[32] = Solubility of compound in phosphate buffer at pH 7.4 using crystalline form of sample; format: physicochemical

## C[C@@H]1Cc2c(ccc3[nH]ncc23)[C@@H](c2ccc(NC3CN(CCCF)C3)cn2)N1CC(F)(F)F [CAMIZESTRANT]
[1]
  Activity: 8.9%
[2]
  hepatocyte CLint: 18 µL/min/1e6 cells
[3]
  CL: 66%
[4]
  solubility thermodynamic: 1500 µg/mL (≈ 3150 µM)
[5]
  Fa: 50%
[6]
  fraction unbound: 0.23
[7]
  bioavailability: 16%
MCF7 [8]
  Activity: Dose-dependent effect
[9]
  pKa: 4.8
[10]
  Vd: 9.2 L/kg
[11]
  Fa: > 95%
[12]
  half-life: 5.1 h
Cytochrome P450 1A2
  IC50: > 30 µM
[13]
  Activity: 15%
[14]
  CL: 106%
[15]
  hepatocyte CLint: 23 µL/min/1e6 cells
[16]
  bioavailability: 19%
[17]
  clearance: 73 mL/min/kg
[18]
  Stabilty: Unstable
[19]
  fraction unbound: 0.26
[20]
  fraction unbound: 0.15
[21]
  Activity: 6.3%
[22]
  Vd: 13 L/kg
[23]
  remaining at 336 h: 98.4%
[24]
  remaining at 168 h: 82.4%
[25]
  Stabilty: Unstable
[26]
  Stabilty: 98.9%
[27]
  remaining at 168 h: 99.5%
Cytochrome P450 2C19
  IC50: > 30 µM
[28]
  Stabilty: 78.9%
[29]
  fraction unbound: 0.23
[30]
  inhibition in vivo at 2 mg/kg: 73%
MCF7 [31]
  IC50: 0.0251 µM
[32]
  solubility thermodynamic: 400 µg/mL (≈ 839 µM)
